# Active and inactive are the calls of the source. No cut-off for these calls is given here.
# Key:
# [1] = Drug uptake in human OE33 cells assessed as cytoplasmic retention at 1.25 uM measured after 30 mins by RFP-tagged histone H2B staining based confocal microscopy; format: ADME, cell-based; settings: oe33, 0.5 h
# In short: (§1)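 Cells transfected with cDNA for histone H2B–RFP (DNA:reagent 1:1), then incubated 30 min with 1.25 µM compound. Imaged by confocal microscopy with 63× objective and 405 nm excitation.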
# [2] = Drug uptake in human OE33 cells assessed as increase in fluorescence intensity at 1.25 uM measured after 15 mins by microscopic method; format: ADME, cell-based; settings: oe33, 0.25 h
# In short: (§2)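 Cells exposed to 1.25 µM compound, fluorescence recorded at Ex 370 nm / Em 530 nm every 10 s for 30 min on an epifluorescence microscope (40× objective). Treatment started 1 min before recording. Representative images taken at 15 min.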
# [3] = molecular target: T1, Protein deacetylase HDAC6 (Homo sapiens, UniProt Q9UBN7); experiment: Inhibition of recombinant human full length C-terminal GST-tagged HDAC6 expressed in baculovirus infected Sf9 cells using ZMAL as substrate incubated for 90 mins by fluorometric method
# T1 sequence (Q9UBN7 whole entry): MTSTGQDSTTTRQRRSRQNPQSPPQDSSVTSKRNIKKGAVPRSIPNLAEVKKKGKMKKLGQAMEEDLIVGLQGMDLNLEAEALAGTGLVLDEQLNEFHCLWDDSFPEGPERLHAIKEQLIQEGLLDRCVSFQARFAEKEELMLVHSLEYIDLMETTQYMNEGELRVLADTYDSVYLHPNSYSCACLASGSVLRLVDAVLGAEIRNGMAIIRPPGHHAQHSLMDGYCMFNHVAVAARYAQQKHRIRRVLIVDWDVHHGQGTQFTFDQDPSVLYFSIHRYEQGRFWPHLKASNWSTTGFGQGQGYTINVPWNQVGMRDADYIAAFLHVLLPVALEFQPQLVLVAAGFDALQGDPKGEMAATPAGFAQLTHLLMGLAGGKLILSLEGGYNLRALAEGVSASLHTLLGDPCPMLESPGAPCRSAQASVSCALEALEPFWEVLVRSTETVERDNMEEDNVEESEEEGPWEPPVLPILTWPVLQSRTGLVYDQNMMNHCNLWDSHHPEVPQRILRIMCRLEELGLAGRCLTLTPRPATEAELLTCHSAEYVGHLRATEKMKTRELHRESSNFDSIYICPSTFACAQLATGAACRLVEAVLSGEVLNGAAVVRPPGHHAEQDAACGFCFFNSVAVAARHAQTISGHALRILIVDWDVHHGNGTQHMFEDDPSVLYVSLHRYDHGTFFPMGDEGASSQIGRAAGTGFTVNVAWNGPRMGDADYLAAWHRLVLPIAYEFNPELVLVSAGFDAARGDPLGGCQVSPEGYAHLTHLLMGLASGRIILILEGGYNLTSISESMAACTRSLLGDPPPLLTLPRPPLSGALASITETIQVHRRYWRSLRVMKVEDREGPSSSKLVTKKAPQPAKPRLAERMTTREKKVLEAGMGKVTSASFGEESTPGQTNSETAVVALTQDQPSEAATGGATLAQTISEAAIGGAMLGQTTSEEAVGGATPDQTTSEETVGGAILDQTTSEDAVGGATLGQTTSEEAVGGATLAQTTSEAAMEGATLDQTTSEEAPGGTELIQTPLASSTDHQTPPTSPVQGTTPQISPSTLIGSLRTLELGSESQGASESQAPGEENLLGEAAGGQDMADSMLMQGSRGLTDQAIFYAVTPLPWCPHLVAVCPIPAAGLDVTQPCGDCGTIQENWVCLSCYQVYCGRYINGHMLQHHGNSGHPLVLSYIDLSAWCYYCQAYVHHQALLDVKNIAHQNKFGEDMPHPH
# [4] = Drug uptake in human OE19 cells assessed as cytoplasmic retention at 1.25 uM measured after 30 mins by RFP-tagged histone H2B staining based confocal microscopy; format: ADME, cell-based; settings: oe19, 0.5 h; in short: as §1
# [5] = Drug uptake in human OE19 cells assessed as increase in fluorescence intensity at 1.25 uM measured after 15 mins by microscopic method; format: ADME, cell-based; settings: oe19, 0.25 h; in short: as §2
# [6] = molecular target: Histone deacetylase 3/Nuclear receptor corepressor 2 (HDAC3/NCoR2) (Homo sapiens, UniProt O15379); experiment: Inhibition of recombinant human C-terminal GST/His-tagged HDAC3 (1 to 428 residues) co-expressed with human N-terminal GST-tagged NCOR2 (395 to 489 residues) in baculovirus infected Sf9 cells using ZMAL as substrate incubated for 90 mins by fluorometric method
# Sequence of Histone deacetylase 3/Nuclear receptor corepressor 2 (HDAC3/NCoR2) (O15379 whole entry, the tested form may be a part): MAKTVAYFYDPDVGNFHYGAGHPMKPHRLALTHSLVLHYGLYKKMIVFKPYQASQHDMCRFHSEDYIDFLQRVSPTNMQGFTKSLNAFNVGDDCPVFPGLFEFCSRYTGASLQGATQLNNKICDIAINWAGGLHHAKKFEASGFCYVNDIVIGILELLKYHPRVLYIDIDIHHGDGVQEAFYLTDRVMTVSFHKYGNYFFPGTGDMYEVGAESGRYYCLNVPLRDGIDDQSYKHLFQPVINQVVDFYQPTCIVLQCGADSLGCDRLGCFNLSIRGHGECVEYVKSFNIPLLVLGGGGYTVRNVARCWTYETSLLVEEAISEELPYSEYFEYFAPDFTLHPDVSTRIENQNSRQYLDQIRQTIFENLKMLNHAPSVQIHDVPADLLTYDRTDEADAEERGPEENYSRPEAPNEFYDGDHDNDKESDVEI
# Sequence of Histone deacetylase 3/Nuclear receptor corepressor 2 (HDAC3/NCoR2) (Q9Y618 whole entry, further chain, the tested form may be a part): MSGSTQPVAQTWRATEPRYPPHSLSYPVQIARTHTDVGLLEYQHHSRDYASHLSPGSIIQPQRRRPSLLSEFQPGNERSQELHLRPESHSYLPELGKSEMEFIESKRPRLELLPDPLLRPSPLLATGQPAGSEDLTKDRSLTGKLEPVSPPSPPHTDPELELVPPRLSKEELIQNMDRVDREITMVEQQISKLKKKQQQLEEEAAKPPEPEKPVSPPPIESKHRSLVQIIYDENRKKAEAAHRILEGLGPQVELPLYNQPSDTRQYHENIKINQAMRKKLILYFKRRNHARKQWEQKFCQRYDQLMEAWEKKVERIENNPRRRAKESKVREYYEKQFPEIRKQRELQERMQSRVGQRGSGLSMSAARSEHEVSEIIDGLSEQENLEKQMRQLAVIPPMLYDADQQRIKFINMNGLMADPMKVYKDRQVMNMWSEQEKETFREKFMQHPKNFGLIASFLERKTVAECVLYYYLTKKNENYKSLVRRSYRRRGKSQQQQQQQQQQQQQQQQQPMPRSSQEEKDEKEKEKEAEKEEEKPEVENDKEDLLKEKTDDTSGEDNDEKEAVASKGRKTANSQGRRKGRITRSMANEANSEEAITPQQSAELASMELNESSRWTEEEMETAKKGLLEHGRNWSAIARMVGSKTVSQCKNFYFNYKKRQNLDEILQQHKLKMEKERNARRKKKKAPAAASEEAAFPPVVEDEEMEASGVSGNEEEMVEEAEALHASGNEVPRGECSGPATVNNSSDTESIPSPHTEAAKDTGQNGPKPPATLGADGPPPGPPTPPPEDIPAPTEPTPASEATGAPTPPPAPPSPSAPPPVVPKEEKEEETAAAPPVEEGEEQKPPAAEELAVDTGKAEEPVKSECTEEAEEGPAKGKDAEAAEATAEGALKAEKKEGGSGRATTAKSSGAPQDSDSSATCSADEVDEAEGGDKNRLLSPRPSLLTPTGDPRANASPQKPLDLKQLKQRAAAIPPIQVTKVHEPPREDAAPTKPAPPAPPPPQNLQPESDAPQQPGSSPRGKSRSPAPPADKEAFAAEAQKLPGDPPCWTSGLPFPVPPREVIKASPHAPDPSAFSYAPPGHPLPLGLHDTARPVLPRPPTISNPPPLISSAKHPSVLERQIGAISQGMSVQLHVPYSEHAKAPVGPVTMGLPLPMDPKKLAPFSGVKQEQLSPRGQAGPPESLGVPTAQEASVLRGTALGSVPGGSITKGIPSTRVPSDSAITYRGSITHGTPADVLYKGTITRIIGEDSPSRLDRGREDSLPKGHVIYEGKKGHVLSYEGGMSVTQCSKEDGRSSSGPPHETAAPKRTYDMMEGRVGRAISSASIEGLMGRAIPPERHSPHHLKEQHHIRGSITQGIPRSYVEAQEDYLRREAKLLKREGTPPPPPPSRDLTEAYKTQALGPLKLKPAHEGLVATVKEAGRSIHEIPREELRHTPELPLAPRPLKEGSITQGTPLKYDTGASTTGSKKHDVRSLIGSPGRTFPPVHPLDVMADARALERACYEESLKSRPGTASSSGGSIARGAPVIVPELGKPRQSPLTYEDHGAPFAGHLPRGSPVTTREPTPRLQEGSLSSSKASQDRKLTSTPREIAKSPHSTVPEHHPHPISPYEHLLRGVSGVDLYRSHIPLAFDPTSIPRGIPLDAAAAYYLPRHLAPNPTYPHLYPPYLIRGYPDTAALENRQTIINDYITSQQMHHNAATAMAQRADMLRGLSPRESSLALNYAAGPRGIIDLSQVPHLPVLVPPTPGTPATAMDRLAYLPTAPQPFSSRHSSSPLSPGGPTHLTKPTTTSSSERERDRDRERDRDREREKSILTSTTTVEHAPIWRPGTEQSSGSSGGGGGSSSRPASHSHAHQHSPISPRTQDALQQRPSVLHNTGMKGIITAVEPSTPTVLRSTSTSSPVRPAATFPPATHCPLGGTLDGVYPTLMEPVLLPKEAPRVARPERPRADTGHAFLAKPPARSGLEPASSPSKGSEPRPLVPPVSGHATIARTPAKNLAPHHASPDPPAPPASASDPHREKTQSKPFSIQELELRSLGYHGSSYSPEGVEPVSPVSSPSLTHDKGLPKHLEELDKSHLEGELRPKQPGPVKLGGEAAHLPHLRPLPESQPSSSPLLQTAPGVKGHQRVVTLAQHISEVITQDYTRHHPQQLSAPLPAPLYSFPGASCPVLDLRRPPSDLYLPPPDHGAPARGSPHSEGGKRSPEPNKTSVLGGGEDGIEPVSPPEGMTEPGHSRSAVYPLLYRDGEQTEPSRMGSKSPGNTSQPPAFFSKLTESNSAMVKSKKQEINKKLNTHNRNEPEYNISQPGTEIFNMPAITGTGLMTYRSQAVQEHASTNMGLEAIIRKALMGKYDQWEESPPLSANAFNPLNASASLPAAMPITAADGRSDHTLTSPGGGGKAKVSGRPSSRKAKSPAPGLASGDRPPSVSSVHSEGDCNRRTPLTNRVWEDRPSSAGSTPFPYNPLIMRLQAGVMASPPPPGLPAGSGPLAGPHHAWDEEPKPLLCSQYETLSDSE
# [7] = molecular target: Histone deacetylase 2 (Homo sapiens, UniProt Q92769); experiment: Inhibition of recombinant human full length C-terminal Flag-tagged HDAC2 expressed in baculovirus infected Sf9 cells using ZMAL as substrate incubated for 90 mins by fluorometric method; format: cell-based
# Sequence of Histone deacetylase 2 (Q92769 whole entry): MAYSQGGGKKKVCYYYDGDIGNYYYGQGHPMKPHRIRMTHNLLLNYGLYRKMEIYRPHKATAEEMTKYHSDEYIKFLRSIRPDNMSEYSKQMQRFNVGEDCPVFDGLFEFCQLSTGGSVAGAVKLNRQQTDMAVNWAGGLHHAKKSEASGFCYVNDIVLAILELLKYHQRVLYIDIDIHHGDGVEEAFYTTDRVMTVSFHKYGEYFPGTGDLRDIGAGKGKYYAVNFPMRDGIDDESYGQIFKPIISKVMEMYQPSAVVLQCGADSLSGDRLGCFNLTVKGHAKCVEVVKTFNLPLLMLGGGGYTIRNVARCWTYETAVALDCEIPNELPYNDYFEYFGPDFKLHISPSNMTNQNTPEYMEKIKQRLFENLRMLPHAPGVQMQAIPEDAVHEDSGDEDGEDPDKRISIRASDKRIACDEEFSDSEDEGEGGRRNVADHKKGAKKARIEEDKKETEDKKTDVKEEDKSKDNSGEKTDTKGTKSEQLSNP
# [8] = Drug uptake in human OE33 cells assessed as increase in fluorescence intensity at 1.25 uM measured for every 10 sec for 30 mins by fluorescence based assay; format: ADME, cell-based; settings: oe33, 0.5 h; in short: as §2
# [9] = Drug uptake in human OE19 cells assessed as cytoplasmic retention at 1.25 uM measured after 30 mins by RFP-tagged histone H2B staining based confocal microscopy; settings: oe19, 30 min
# [10] = Drug uptake in human OE19 cells assessed as increase in fluorescence intensity at 1.25 uM measured for every 10 sec for 30 mins by fluorescence based assay; format: ADME, cell-based; settings: oe19, 0.5 h; in short: as §2
# [11] = molecular target: T2, Histone deacetylase (Homo sapiens) (UniProt Q13547+O15379+Q9UBN7+Q92769+Q9UQL6+Q8WUI4+Q9BY41+Q96DB2+P56524+Q9UKV0+Q969S8); experiment: Inhibition of HDAC in human OE19 cells assessed as increase in histone H3 acetylation at 6.5 uM incubated for 48 hrs by Western blot analysis; format: cell-based
# In short: (§3)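 500,000 OE33 or 750,000 OE19 cells treated 48 h. Histones isolated, 5 µg nuclear extract run on 15% SDS-PAGE and blotted. Probed overnight at 4 °C with anti-acetyl-histone H3 (Lys9) and anti-histone H3, compared with untreated controls.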
# [12] = system: OE19; experiment: Antiproliferative activity against human OE19 cells assessed as reduction in cell viability incubated for 72 hrs by presto blue assay; format: functional
# In short: (§4)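 3500 cells per well seeded and grown 24 h, then exposed to compound for 72 h. Viability read with PrestoBlue reagent per manufacturer's protocol, and GI50 taken from this.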
# [13] = Drug uptake in human OE33 cells assessed as cytoplasmic retention at 1.25 uM measured after 30 mins by RFP-tagged histone H2B staining based confocal microscopy; settings: oe33, 30 min
# [14] = molecular target: T2, Histone deacetylase (Homo sapiens); experiment: Inhibition of HDAC in human OE33 cells assessed as increase in histone H3 acetylation at 6.5 uM incubated for 48 hrs by Western blot analysis; format: cell-based; in short: as §3
# [15] = system: OE33; experiment: Antiproliferative activity against human OE33 cells assessed as reduction in cell viability incubated for 72 hrs by presto blue assay; format: functional; in short: as §4
# [16] = molecular target: Histone deacetylase 1 (Homo sapiens, UniProt Q13547); experiment: Inhibition of recombinant human full length C-terminal Flag/His-tagged HDAC1 expressed in baculovirus infected Sf9 cells using ZMAL as substrate incubated for 90 mins by fluorometric method
# Sequence of Histone deacetylase 1 (Q13547 whole entry): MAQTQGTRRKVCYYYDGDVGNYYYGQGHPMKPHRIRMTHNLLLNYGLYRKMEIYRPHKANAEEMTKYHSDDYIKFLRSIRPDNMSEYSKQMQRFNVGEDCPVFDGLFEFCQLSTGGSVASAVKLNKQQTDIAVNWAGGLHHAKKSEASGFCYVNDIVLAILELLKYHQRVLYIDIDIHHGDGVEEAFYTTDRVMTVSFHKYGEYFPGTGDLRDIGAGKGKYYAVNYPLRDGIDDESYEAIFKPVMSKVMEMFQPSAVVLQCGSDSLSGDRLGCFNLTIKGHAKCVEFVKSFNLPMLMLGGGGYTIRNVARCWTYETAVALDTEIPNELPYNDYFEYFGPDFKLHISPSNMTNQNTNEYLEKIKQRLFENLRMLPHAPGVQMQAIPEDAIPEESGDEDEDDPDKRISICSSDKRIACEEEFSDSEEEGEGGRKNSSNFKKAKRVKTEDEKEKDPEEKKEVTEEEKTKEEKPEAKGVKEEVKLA
# [17] = molecular target: T2, Histone deacetylase (Homo sapiens); experiment: Inhibition of HDAC in human OE19 cells assessed as increase in histone H3 acetylation at 0.6 uM incubated for 48 hrs by Western blot analysis; format: cell-based; in short: as §3
# [18] = molecular target: T2, Histone deacetylase (Homo sapiens); experiment: Inhibition of HDAC in human OE33 cells assessed as increase in histone H3 acetylation at 0.6 uM incubated for 48 hrs by Western blot analysis; format: cell-based; in short: as §3
# [19] = molecular target: T2, Histone deacetylase (Homo sapiens); experiment: Inhibition of HDAC in human OE33 cells assessed as increase in histone H3 acetylation at 2.25 uM incubated for 48 hrs by Western blot analysis; format: cell-based; in short: as §3
# [20] = molecular target: T2, Histone deacetylase (Homo sapiens); experiment: Inhibition of HDAC in human OE19 cells assessed as increase in histone H3 acetylation at 2.25 uM incubated for 48 hrs by Western blot analysis; format: cell-based; in short: as §3
Drug uptake [1],Drug uptake [2],IC50 [3] [nM],Drug uptake [4],Drug uptake [5],IC50 [6] [nM],IC50 [7] [nM],Drug uptake [8],Drug uptake [9],Drug uptake [10],Drug uptake [13],IC50 [16] [nM],Compound,"GI50 ([12]; Homo sapiens, OE19, 72 h) [nM]","GI50 ([15]; Homo sapiens, OE33, 72 h) [nM]",also measured
Active,Active,132,Active,Active,1020,3500,Active,Active,Active,Active,915,CN(C)c1cccc2c(S(=O)(=O)N(CC(=O)NCc3ccccc3)Cc3ccc(C(=O)NO)cc3)cccc12,12900,6230,inhibition [11]: Active; inhibition [14]: Active
Active,Active,> 10000,Active,Active,1130,668,Active,Active,Active,Active,676,CN(C)c1cccc2c(S(=O)(=O)N(CC(=O)NCc3ccccc3)Cc3ccc(C(=O)Nc4ccccc4N)cc3)cccc12,9100,4590,inhibition [17]: Active; inhibition [18]: Active
–,–,–,–,–,–,–,–,–,–,–,–,O=C(CCCCCCC(=O)Nc1ccccc1)NO [VORINOSTAT],–,–,GI50 [12]: 1420 nM; GI50 [15]: 1120 nM
Active,Active,46,Active,Active,87,81,Active,Active,Active,Active,34,CN(C)c1cccc2c(S(=O)(=O)N(CCCCCC(=O)NO)CC(=O)NCc3ccccc3)cccc12,925,776,inhibition [19]: Active; inhibition [20]: Active

# Source: ChEMBL document CHEMBL4396931, “Fluorescent analogs of peptoid-based HDAC inhibitors: Synthesis, biological activity and cellular uptake kinetics” (Bioorg Med Chem, 2019)
